Screening results from PubChem BioAssay.
Kir21 block – Kir2.1 (mouse) channel inhibition; AID 1672; HEK293-Kir2.1, FluxOR thallium flux fluorescence; stronger effect = lower value; P35561; hit rate 0.85% among 310,000; B-score at 10 µM;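 active means fluorescence ratio B-score at or below minus 3 SD of library scores, with starting-brightness B-score within 2 SD, cut at about -4.2 in these data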;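 further: channel flux triggered by added potassium and thallium sulfate stimulus; B-score of peak minus minimum fluorescence over baseline after thallium stimulus; more negative B-score means stronger Kir2.1 block with less thallium influx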
KCNK3 block – human KCNK3 channel inhibition, primary screen; hit rate 0.84% among 340,000; B-score at 10 µM; CHO-KCNK3 thallium flux, FluxOR fluorescence; stronger effect = lower value;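 active means B-score under library mean minus 4 SD, starting fluorescence ratio at most library mean plus 5 SD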;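 further: more negative B-score means stronger inhibition of thallium flux through KCNK3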
KCNQ1 inh – human KCNQ1 channel inhibition. B-score at 10 µM. CHO-K1 KCNQ1, FluxOR thallium flux fluorescence; stronger effect = higher value. hit rate 1.3% among 310,000. P51787;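 active means compounds whose thallium flux B-score, printed positive for inhibition, exceeds three library SD while starting fluorescence stays within three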;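 further: channel opened by potassium depolarization with thallium stimulus after 20 min compound exposure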
KCNQ1 act – potentiators or activators of human KCNQ1 potassium channel | P51787 | CHO-K1 KCNQ1, thallium flux FluxOR fluorescence; stronger effect = higher value | B-score at 10 µM | hit rate 0.35% among 310,000 | AID 2648;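 active means fluorescence ratio B-score, a plate-corrected score, at least three library SD, with initial intensity B-score within 5 SD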
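Assay system: stable KCNQ1 CHO-K1 line; medium: assay buffer, equal DMSO in all wells; timing: 90 min dye loading and 20 min compound exposure, both at room temperature; technique: kinetic FluxOR thallium fluorescence, 10-s 1-Hz baseline, 110-s post-stimulus read; read-out basis: B score of baseline-normalized fluorescence ratio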
KCNK9 inh – human KCNK9 channel inhibition; Q9NPC2; HEK293 KCNK9, FluxOR thallium flux fluorescence; stronger effect = lower value; B-score at 10 µM; hit rate 1.2% among 310,000; AID 488922;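 active means ratio B-score over 3 SD below the library mean, with starting fluorescence within 5 SD of its mean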;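 further: negative B-score means less thallium flux so channel inhibition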
Target sequence (Q9NPC2 whole entry, looked up): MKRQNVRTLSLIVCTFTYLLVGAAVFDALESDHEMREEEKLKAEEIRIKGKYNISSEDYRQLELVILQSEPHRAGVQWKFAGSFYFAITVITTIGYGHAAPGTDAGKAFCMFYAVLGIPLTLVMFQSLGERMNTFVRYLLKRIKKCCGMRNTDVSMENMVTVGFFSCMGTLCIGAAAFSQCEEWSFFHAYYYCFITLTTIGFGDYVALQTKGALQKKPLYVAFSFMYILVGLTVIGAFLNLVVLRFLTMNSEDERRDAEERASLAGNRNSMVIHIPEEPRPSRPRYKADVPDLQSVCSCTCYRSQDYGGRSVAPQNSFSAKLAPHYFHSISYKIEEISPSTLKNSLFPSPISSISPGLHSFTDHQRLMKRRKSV
hERG rescue – shields human hERG channel from block by proarrhythmic agents; AID 1511; hit rate 0.51% among 310,000; activation (rescue from dofetilide block), less the hit threshold, % at 10 µM; CHO-hERG, FluxOR thallium flux, dofetilide IC70 present;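 active means activation above the mean of controls blocked by dofetilide plus 5 SD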;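 further: thallium influx through hERG after potassium depolarization seen as dye fluorescence rise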
KCNK9 block conf – human KCNK9 inhibitor confirmation. shares compounds with KCNK9 inh. HEK293 KCNK9 cells, FluxOR thallium flux fluorescence. inhibition, % at 10 µM. hit rate 43% among 4,900;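 active means thallium signal inhibited by more than 5 SD of the compound-free buffer control wells, on both duplicate plates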
Kir21 sel – mouse Kir2.1 off-target activity of KCNK9 modulators. inhibition, % at 10 µM. shares compounds with KCNK9 inh. hit rate 4% among 4,900. AID 492993. Kir2.1 cells, FluxOR thallium flux fluorescence;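 active means thallium signal drop more than 5 SD beyond the mean of the no-compound control wells, seen in both duplicate plates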;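 further: signal is fluorescence rise after thallium addition divided by baseline fluorescence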
KCNK9 uninduced – second check of KCNK9 modulator effects in non-induced HEK293 cells. shares compounds with KCNK9 inh. FluxOR thallium flux. inhibition, % at 10 µM. hit rate 40% among 4,900;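 active means thallium signal drop beyond 5 SD of the untreated control mean, on both duplicate plates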
Each line names hits and unclear results; the compound was inactive in the other large screens (follow-up assays come after a bar, where shown). An excerpt weighted towards active compounds, which were near 3.7% of everything screened.

N#Cc1ccccc1OCC(=O)Nc1cc(S(=O)(=O)N2CCCCC2)ccc1N1CCOCC1	none (no result: Kir21 block, KCNQ1 inh, KCNQ1 act, KCNK9 inh, hERG rescue)
O=C(NCc1ccco1)N1c2ccccc2Sc2ccccc21	none | KCNK9 block conf inactive | Kir21 sel inactive | KCNK9 uninduced inactive
CCOC(CNC(=O)Cn1nc(C)c2ccccc21)OCC	none
Cc1ccc(-c2ccc(SCC(=O)N3CCc4ccccc43)nn2)cc1	none (no result: KCNK3 block)
Cc1ccc(Nc2nc(/N=C/NO)n[nH]2)cc1C	none
Cc1ccc(C)c(C(=O)COC(=O)C2CCN(c3ccc(C(F)(F)F)cn3)CC2)c1	none | KCNK9 block conf inactive | Kir21 sel inactive | KCNK9 uninduced inactive
Cn1ncc2c(N3CCC(Cc4ccccc4)CC3)ncnc21	none
C[C@@H]1CC[C@@]23COC(=O)C2=CCC[C@@H]3[C@@]1(C)CC/C(=C/CO)CO	none (no result: Kir21 block, KCNQ1 inh, KCNQ1 act, KCNK9 inh, hERG rescue)
CCOC(=O)c1ccc(Oc2ccc(C(F)(F)F)cn2)cc1	none
CC(C)Nc1nc(NC(C)C)nc(SCCOC(=O)Nc2ccc(Cl)cc2Cl)n1	none | KCNK9 block conf inactive | Kir21 sel inactive | KCNK9 uninduced inactive
Cc1cc2[nH]c3c4ccccc4nc(C)c3c2cc1C	none (no result: Kir21 block, KCNQ1 inh, KCNQ1 act, KCNK9 inh, hERG rescue)
CCCn1c(/C=C/c2ccccc2)nc2ccccc21	none
CC1(c2ccccc2)CC(C)(C)N2C(=O)C(=O)c3cccc1c32 (stereo unspecified)	none | KCNK9 block conf inactive | Kir21 sel inactive | KCNK9 uninduced inactive
O=C(Cc1sc(Nc2ccccc2)nc1-c1ccccc1)NCc1ccccc1	KCNK9 inh -9.2 | KCNK9 block conf 62% | Kir21 sel inactive | KCNK9 uninduced 31%
Cc1ccc(-c2csc3ncn(CC(N)=O)c(=O)c23)cc1C	none
C#CCNC(=O)C1=C[C@@H](c2ccc(Br)cc2)C[C@@H](OCc2ccc(CO)cc2)O1	none
Cc1cc([N+](=O)[O-])ccc1NC(=O)c1csc(C)c1C	none
CC1CCCC(C)N1C(=O)COC(=O)c1ccccc1O (stereo unspecified)	none (no result: Kir21 block, KCNQ1 inh, KCNQ1 act, KCNK9 inh, hERG rescue)
O=C(O)CC1(CC(=O)NCc2ccc(C(F)(F)F)cc2)CCCCC1	none
O=C(NCc1ccccc1)/C(=C/c1ccc(OC(F)F)cc1)c1ccccc1	KCNK9 inh -11 | KCNK9 block conf 40% | Kir21 sel inactive | KCNK9 uninduced 50%
c1ccc(C2CC(c3cccs3)=NN2c2ccccc2)cc1 (stereo unspecified)	KCNK9 inh -8.73 | KCNK9 block conf 48.5% | Kir21 sel inactive | KCNK9 uninduced inactive
O=C(NCc1nnnn1-c1ccc(Cl)cc1)c1ccc(Br)o1	none
CC(C)(C)NC(=O)N1c2ccccc2Sc2ccccc21	none | KCNK9 block conf inactive | Kir21 sel inactive | KCNK9 uninduced inactive
O=C(NCCN1CCOCC1)c1cc([N+](=O)[O-])cc([N+](=O)[O-])c1	none
CN(CCCN1CCOCC1)C(=O)c1cc(COc2c(F)cccc2F)on1	none
CC1SCC(NC(=O)c2ccccc2Cl)CS1 (stereo unspecified)	none
Cc1ccc2c(c1)N(C(=O)CCC(=O)NCC(C)c1ccccc1)CC(C)O2 (stereo unspecified)	none
O=C(COc1ccc(Cl)cc1Cl)N1CCCN(C(=O)COc2ccc(Cl)cc2Cl)CC1	KCNK9 inh -11 | KCNK9 block conf 36% | Kir21 sel inactive | KCNK9 uninduced inactive
Cc1ccc(N=C2SC(C(=O)O)CC(=O)N2C)cc1C (stereo unspecified)	none
CN(C)CCCN(C(=O)CCc1ccccc1)c1nc2c(F)cccc2s1	none
C(=N\N1CCN(Cc2ccccc2)CC1)/c1ccccc1	none
Cc1cc(C)n2nc(C(=O)N3CCN(c4ccc([N+](=O)[O-])cc4)CC3)nc2n1	none
CCN(c1ccc(Cl)cc1)S(=O)(=O)c1nnc(NC(=O)C(C)C)s1	none
CCOc1ccc(Cc2n[nH]c(=S)n2Cc2ccccc2)cc1	KCNK9 inh -15 | KCNK9 block conf 32.0% | Kir21 sel inactive | KCNK9 uninduced 33.5%
Cc1cc(C)c(NC(=O)/C(C#N)=C/c2ccc(OCc3ccc(F)cc3)cc2)c(C)c1	none | KCNK9 block conf inactive | Kir21 sel inactive | KCNK9 uninduced inactive
O=C(NCC(c1ccco1)N1CCCCC1)c1ccc(COc2ccccc2)cc1 (stereo unspecified)	none
Cc1cc(C2=NNC(=NC3CC3)SC2)c(C)n1-c1c(C)n(C)n(-c2ccccc2)c1=O	none
Cc1sc2nc3c(C(=O)N4CCCC4)cc(C(=O)c4ccccc4O)cn3c(=O)c2c1C	none
Cc1cc(-c2ccccc2)nc(N/N=C/c2ccco2)n1	none
CCCSc1nnc(NC(=O)c2sc3nc(-c4cccs4)ccc3c2N)s1	none
Cc1cc(C)cc(CC2CC(=O)N(c3cc(C)ccc3C)C2=O)c1 (stereo unspecified)	none | KCNK9 block conf inactive | Kir21 sel inactive | KCNK9 uninduced inactive
COc1ccc2c(c1)CCC/C2=N/OC(=O)c1ccccc1OC	KCNK9 inh -12 | KCNK9 block conf 62% | Kir21 sel inactive | KCNK9 uninduced inactive
Brc1cccc(C=Nc2cccc3ncccc23)c1	none
CC(C)C(=O)Nc1ccc2nn(-c3ccc(F)cc3)nc2c1	none | KCNK9 block conf inactive | Kir21 sel inactive | KCNK9 uninduced inactive
Clc1ccc(COc2ccccc2CNCc2cccnc2)cc1	none
CN(C)S(=O)(=O)c1ccc(N2CCCC2)c(C(=O)Nc2ccccc2OC(F)F)c1	none | KCNK9 block conf inactive | Kir21 sel inactive | KCNK9 uninduced inactive
COc1cc(OC)nc(Oc2cccc(Cl)c2C)n1	none
Cc1ccc(S(=O)(=O)Cn2nnnc2C(CC(C)C)N2CCN(C3CCCC3)CC2)cc1 (stereo unspecified)	none
